# Assay outcomes: PubChem BioAssay, several laboratories
# Hits are enriched below; roughly 6.1% of the tested compounds scored in any of these assays.
# WT yeast gro inh: growth inhibition of WT strain, primary screen, mitochondrial fusion inhibitor project, WT and mutant strains, chemical genetic; inhibition, % at 10 µM; AID 1362, 2008; mitochondrial fusion phenotypic screen; 190,000 tested, 2.1% active; in the data active = inhibition above about 58%; tested in S. cerevisiae
# RAM network inh: inhibitors of the yeast RAM network, primary screen, dse1pr::URA3 reporter, 5-FOA selection; S. cerevisiae dse1pr::URA3 reporter, 5-FOA growth OD615, 2 d; analog-sensitive cbk1-as2 kinase mutant strain; inhibition, % at 50 µM; 190,000 tested, 1.8% active;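 active = inhibition above a set limit, 3 SD over mean compound inhibition, cut at about 8.4% in these data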;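 note: 0% = DMSO-only wells with no growth and 100% = 10 µM 1-NA-PP1 full growth; inhibition rescues growth on 5-FOA so higher OD means more RAM inhibition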
# Measles CPE: compounds protecting cells from measles virus cytopathic effect, primary screen, measles RdRp inhibitor project, single point, MLSMR library, absorbance; protection (pct of control), % at 4 µM; Measles virus-infected cells, CPE protection; 140,000 tested, 1.5% active; AID 841, 2007; in the data active = protection mostly above about 24%, no sharp cut-off; inactive = mostly below about 26%
# Yeast lifespan up: compounds extending yeast replicative lifespan, primary screen, S. cerevisiae, OD615 | AID 775, 2007 | S. cerevisiae growth with nicotinamide; deaD strain in restrictive glucose medium | inhibition of the nicotinamide effect, % at 10 µM | 130,000 tested, 0.68% active;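 active = inhibition above a set limit, placed 3 SD over the median of all compounds, cut at about 26% in these data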;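 note: 0% = nicotinamide-treated wells and 100% = cells grown without nicotinamide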
#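 Assay system: engineered S. cerevisiae DeaD replicative-lifespan strain, galactose-grown log-phase cells; Buffer or medium: CSMM-D glucose medium, restrictive; Probe or stimulus: nicotinamide 1.5 mM; Compound: single dose 10 µM compound, 0.25% DMSO; Schedule: 4 h preincubation then 48 h treatment at 30 °C; Technique: OD615 measurement.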
# DAT uptake mod: changed hDAT dopamine uptake under cocaine IC80, either direction, primary screen, cocaine antagonist project, cell-based, LLC-PK1 hDAT, [14C]-dopamine uptake, MLSMR; AID 449768, 2010; Sodium-dependent dopamine transporter (Homo sapiens), Q01959; 110,000 tested, 1.3% active; LLC-PK1 hDAT cells, [14C]-dopamine uptake with cocaine IC80; actives deviate in either direction; B-score at 10 µM;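 active = Z score or B-score, a plate-position-corrected score, falls beyond the plate's 99.7% confidence bounds, in either direction; inactive = both scores lie inside the 99.7% bounds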;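 note: scored against the spread of the other compound wells on the same plate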
# Target sequence (Q01959 whole entry, looked up): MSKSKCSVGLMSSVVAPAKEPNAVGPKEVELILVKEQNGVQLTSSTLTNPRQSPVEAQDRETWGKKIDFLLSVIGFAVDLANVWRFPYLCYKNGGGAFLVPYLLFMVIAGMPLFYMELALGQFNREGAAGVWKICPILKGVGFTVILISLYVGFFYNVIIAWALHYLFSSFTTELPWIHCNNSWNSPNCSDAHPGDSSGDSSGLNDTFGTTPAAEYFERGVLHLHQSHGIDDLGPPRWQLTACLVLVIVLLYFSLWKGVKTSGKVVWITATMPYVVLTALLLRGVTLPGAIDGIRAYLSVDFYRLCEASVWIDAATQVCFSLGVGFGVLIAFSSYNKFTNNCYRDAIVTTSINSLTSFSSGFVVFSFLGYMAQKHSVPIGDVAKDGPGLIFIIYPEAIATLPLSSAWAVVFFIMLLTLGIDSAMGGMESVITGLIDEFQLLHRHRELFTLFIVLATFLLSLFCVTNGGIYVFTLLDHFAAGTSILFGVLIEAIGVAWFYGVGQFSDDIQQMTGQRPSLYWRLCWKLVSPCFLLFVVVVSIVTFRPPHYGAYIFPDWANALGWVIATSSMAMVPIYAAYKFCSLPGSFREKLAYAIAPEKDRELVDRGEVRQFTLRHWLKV
# BB579 growth dn: growth inhibitors of yeast BB579 in restrictive medium, primary screen, yeast lifespan-shortening project, S. cerevisiae; 140,000 tested, 0.51% active; AID 804, 2007; inhibition, % at 10 µM; OD615, 48 h;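 active = inhibition above a set limit, 3 SD over the mean compound inhibition, cut at about 44% in these data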
#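 controls = amphotericin B 10 µg/mL, positive | assay system = DeaD yeast strain BB579 | schedule = 48 h compound exposure at 30 °C after 4 h preincubation | detection = OD615 turbidity measurement | medium = restrictive CSMM-D medium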
# An asterisk follows results filed as active; . = not tested or not shown.
SMILES,WT yeast gro inh,RAM network inh,Measles CPE,Yeast lifespan up,DAT uptake mod,BB579 growth dn
O=C(NCc1nnc(SCC(=O)N2CCOCC2)o1)c1cccs1,-2.3,0.8,.,.,.,.
CCOc1cc(C(=S)N2CCCC2)ccc1OCC(=O)Nc1c(C)cc(C)cc1C,9.2,2.9,3.1,.,-0.317,-33.0
CCOc1cc(CNCCO)cc(Br)c1OCc1ccc(Cl)cc1,11.0,0.5,9.5,-24.1,.,5.9
CCCCCCCCCc1nc2sc3c(c2c(=O)n1NC(=O)c1ccc([N+](=O)[O-])cc1)CC(C)(C)OC3,64.4*,1.0,-0.4,9.4,.,-21.7
O=C(OCC#CCSc1nc2ccccc2o1)c1ccco1,-8.5,1.3,7.1,-11.1,-0.0791,8.1
COc1ccc(CCNC(=O)NC23CC4CC(CC(C4)C2)C3)cc1OC,12.8,1.8,26.9,-8.8,0.615,-3.0
Cc1ccccc1NC(=O)C(=O)NC(C)CCc1ccccc1 (stereo not given),-11.8,4.7,4.8,0.5,.,-20.1
Cc1ccc(S(=O)(=O)c2ccc(C)cc2)cc1,-8.5,2.2,26.1,57.8*,-0.941,-17.1
O=C(CC1SC(=NCc2ccccc2)NC1=O)Nc1ccccc1 (stereo not given),-7.4,0.7,13.8,5.7,.,-38.8
CC(C)Cn1c(N)c(C(=O)COC(=O)c2cc(C(F)(F)F)nc3c(C(F)(F)F)cccc23)c(=O)n(C)c1=O,61.2*,1.1,1.5,-2.6,.,-14.6
COc1cccc(CC2(CO)CCCN(Cc3ccc(CN4CCCCC4)s3)C2)c1 (stereo not given),3.1,0.4,.,.,.,.
Cc1ccc(OCC(=O)Nc2ccc(-c3nc4ncccc4o3)cc2)c(C)c1,-0.3,0.8,6.9,-13.1,-0.22,6.9
O=C(CN1CCN(c2ncc(C(F)(F)F)cc2Cl)CC1)N1CCN(c2ncc(C(F)(F)F)cc2Cl)CC1,73.1*,2.9,10.2,-9.7,0.469,-2.1
O=C(Nc1ccc(-c2nc3ccccc3[nH]2)cc1)c1ccco1,9.3,9.5*,4.0,-12.6,-0.841,-39.8
O=C(O)c1ccnc(Cl)c1,8.3,1.2,25.0*,0.8,.,-11.1
CCCC(=O)Nc1ccc(Cc2ccc(NC(=O)CCC)c(C(=O)O)c2)cc1C(=O)O,-7.0,3.5,.,.,.,.
O=C(Oc1ccc2ccccc2c1Cl)N1CCCCCC1,81.1*,0.2,30.2*,-6.0,.,-20.0
Cc1cc2nc3c(c(C(F)(F)F)n2n1)CCCC3,-0.2,2.3,.,.,.,.
Cc1ccccc1C=Nc1ccccc1C(N)=O,-7.6,2.4,13.1,-1.6,.,-7.8
Cn1c(=O)c(=O)n(C)c2cc(S(=O)(=O)N3CCN(Cc4ccccc4)CC3)ccc21,-15.4,0.8,10.0,87.9*,.,-16.7
Cc1ccc(/C(N)=N/OC(=O)c2ccc(C)cc2Cl)cc1,0.3,1.1,5.1,-6.2,.,57.7*
COC(=O)c1sccc1N/N=C/c1cccc(Oc2ccccc2)c1,12.5,8.5*,18.2,5.3,.,-79.2
O=C(NCCN1C(=O)S/C(=C\c2ccccc2F)C1=O)C1CCCN1C(=O)c1cccs1 (stereo not given),-8.0,1.9,19.4,-6.7,.,-3.9
CC(Nc1ccc(Cl)cc1)c1cc(Cl)ccc1O (stereo not given),74.5*,-1.6,5.8,.,-0.197,7.7
CC(C)C(NS(=O)(=O)c1ccccc1)C(=O)OCc1cc([N+](=O)[O-])cc2c1OCOC2 (stereo not given),18.3,5.5,12.9,-1.8,.,-27.8
SMILES,WT yeast gro inh,RAM network inh,Measles CPE,Yeast lifespan up,DAT uptake mod,BB579 growth dn
CC(C)(C)c1ccccc1OCCOCCN1CCCCCC1,67.6*,0.5,.,.,.,.
O=c1c2cn[nH]c2nc(SCc2c(F)cccc2F)n1-c1ccc(Cl)cc1,72.8*,3.1,.,.,.,.
CN1C(=O)c2ccccc2C(C(=O)NCC2CCCO2)C1c1c[nH]c2ccccc12 (stereo not given),-19.4,0.3,8.5,17.8,0.795,-21.5
Cc1ccc(C23CC4CC(CC(NC(=O)NCCN(C)C)(C4)C2)C3)cc1,-2.8,0.3,7.7,-11.6,-1.02,2.9
Cc1ccc(O)c(-c2cc(-c3ccccc3[N+](=O)[O-])[nH]n2)c1,57.8,3.5,10.8,-9.3,.,-6.0
Cc1ccc(NC(=S)NC(C)CCc2ccccc2)cc1C (stereo not given),67.5*,3.6,10.6,-3.1,.,19.8
O=[N+]([O-])c1cccnc1N1CCC(c2cc(-c3ccc(Cl)cc3)n[nH]2)CC1,72.2*,5.4,6.0,-4.7,0.0791,-55.7
O=C(OCC#CCSc1nnc(-c2ccncc2)o1)c1cccs1,9.1,0.9,16.4,-15.3,-0.477,-7.9
COc1cc(NC(=O)CSc2nnnn2-c2ccccc2)cc(OC)c1OC,3.6,5.3,104.2*,9.9,-0.553,-32.0
Cc1c2c(nc3ccccc13)CCC(C(C)(C)C)C2 (stereo not given),68.3*,2.6,.,.,.,.
Cc1ccc(C(=O)c2coc3c2C(=O)C(=O)c2ccccc2-3)cc1,94.6,-0.1,6.8,-3.2,0.0977,9.4
CCCCCSc1nc(O)cc(=O)[nH]1,6.0,0.9,9.2,58.1*,0.322,-18.9
COc1cc(/C=C(/C#N)C(=O)Nc2ccccc2)ccc1OCc1ccc(C(=O)O)cc1,-6.5,2.6,.,.,.,.
c1ccc(-c2nnc(C3CC(c4ccncc4)=NO3)o2)cc1 (stereo not given),.,.,.,.,-0.0568,.
CCOc1ccc(-c2nc3n(c(=O)c2C#N)CCCS3)cc1,-6.8,3.5,6.9,-19.1,-0.191,-20.1
Cc1ccc(CC(=O)Nc2ccc(F)c([N+](=O)[O-])c2)cc1,-5.8,2.9,34.5*,2.0,.,-34.6
O=S(=O)(c1cccs1)N1CN(Cc2cccs2)c2nc3ccccc3nc21,26.6,8.6*,11.0,1.7,-0.0284,-28.6
Cc1c(NP(=O)(c2ccc(Br)cc2)c2ccc(Br)cc2)c(=O)n(-c2ccccc2)n1C,19.2,0.0,.,.,.,.
COc1cc(CNC(C)(C)CO)cc(Br)c1OCc1ccccc1,-8.2,-0.3,.,.,.,.
COC(=O)c1cc(=O)n(CCc2ccc(OC)cc2)c(=Nc2ccc(F)c(Cl)c2)s1,6.3,9.5*,2.9,2.8,1.22,25.0
Cc1ccc(-n2c(SCC(=O)N3CC(=O)Nc4ccccc43)nc3ccccc3c2=O)cc1,9.7,1.7,32.8*,-5.4,.,-13.8
COC(=O)c1sccc1NC(=O)CSc1cc(Cl)ccc1Cl,-8.0,9.5*,10.7,-14.5,-0.666,-34.2
O=C(O)c1cc2c(s1)-c1ccccc1CC2,-15.0,-0.1,10.1,-6.9,.,45.5*
CCn1cc(/C=N/NC(=O)c2ccc3c(c2)OCO3)cn1,-9.0,1.1,6.8,3.3,.,-1.8
COCCn1c(=NC(=O)c2cc3ccccc3oc2=O)sc2cc(S(N)(=O)=O)ccc21,-5.4,5.2,2.2,7.5,.,-41.8
CC(NC(=O)c1ccc(Br)cc1)c1ccc2c(c1)CCCC2 (stereo not given),63.4*,3.9,1.5,-0.3,.,-32.2
O=C1OCC(CO)(CO)N=C1NNc1cc(Cl)ccc1Cl,48.7,-0.6,16.2,-14.7,-0.697,64.2*
